Key:
Rattus norvegicus [1] = assay: Effect on in vivo accumulation of dopamine(DA) was measured in rat limbic system at 48(Micromol/kg) dose; type: functional
Method in brief: (§1)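 Non-reserpinized rats got the test drug sc in the neck (5 mL/kg) 60 min before death, and NSD 1015 (573 µmol/kg ip) 30 min before death. After decapitation, the limbic system was dissected on ice, frozen and homogenized in 0.1 M perchloric acid with α-methyl-DOPA internal standard. DA was measured by ion-pair reversed-phase HPLC with electrochemical detection. Data are mean ± SEM (controls n=17-19, treated 3-7), analysed by ANOVA/Dunnett.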

Rattus norvegicus [2] = assay: Effect on in vivo accumulation of DOPA was measured in rat limbic system at 48(Micromol/kg) dose; type: functional
Method in brief: (§2)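 Rats not pretreated with reserpine received test drug (hydrochloride or hydrobromide salt) sc in the neck region 60 min before death. NSD 1015 decarboxylase inhibitor (100 mg/kg, i.e., 573 μmol/kg, ip) was given 30 min before decapitation. Brain was dissected on ice. Tissue was homogenized in 0.1 M perchloric acid with α-methyl-DOPA internal standard. Analytes were quantified by ion-pair reversed-phase HPLC-electrochemical detection. Values are means ± SEM, n = 3-7 per treated group.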

Rattus norvegicus [3] = assay: Effect on in vivo accumulation of […] was measured in rat corpus striatum at 48(Micromol/kg) dose; type: functional; method in brief: as §2
Rattus norvegicus [4] = assay: Effect on in vivo accumulation of 5-HTP was measured in rat corpus striatum at 48(umol/kg) dose; type: functional; method in brief: as §2
Rattus norvegicus [5] = assay: Effect on in vivo accumulation of 5-HTP was measured in rat limbic system at 48(Micromol/kg) dose; type: functional; method in brief: as §2
Rattus norvegicus [6] = assay: Effect on in vivo accumulation of DOPA was measured in rat corpus striatum at 48(Micromol/kg) dose; type: functional; method in brief: as §2
[7] = biological target: T1, 5-hydroxytryptamine receptor 1A (Rattus norvegicus, UniProt P19327); assay: (§3) In vitro Inhibitory activity tested at 5-hydroxytryptamine 1A receptor binding site in rat; type: functional
T1 sequence (P19327 whole entry): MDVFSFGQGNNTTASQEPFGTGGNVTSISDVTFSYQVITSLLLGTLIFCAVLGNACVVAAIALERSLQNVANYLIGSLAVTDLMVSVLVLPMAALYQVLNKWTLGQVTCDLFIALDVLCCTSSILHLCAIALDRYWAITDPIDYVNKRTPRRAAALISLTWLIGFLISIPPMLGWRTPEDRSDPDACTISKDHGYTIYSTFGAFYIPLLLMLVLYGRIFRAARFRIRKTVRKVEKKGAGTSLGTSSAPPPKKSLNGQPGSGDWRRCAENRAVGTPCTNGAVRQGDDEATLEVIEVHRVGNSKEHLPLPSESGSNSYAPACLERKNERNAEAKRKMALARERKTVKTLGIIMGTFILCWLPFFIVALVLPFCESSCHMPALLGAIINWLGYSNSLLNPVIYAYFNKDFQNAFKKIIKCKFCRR
Method in brief: (§4)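 Competition binding used rat brain membranes washed in 50 mM Tris-HCl pH 7.4, preincubated 10 min at 37 °C to remove 5-HT, and used at 10 mg wet tissue/mL. Assay: 1 nM [3H]-8-OH-DPAT, 3 mM CaCl2, 100 µM pargyline, 15 min at 37 °C, then filtration on PEI-treated filters. Nonspecific binding was set with 10 µM 5-HT. IC50 came from four-parameter logistic regression, mean ± SEM of N experiments.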

Rattus norvegicus [8] = assay: Effect on in vivo accumulation of dopamine(DA) was measured in rat limbic system at 50(Micromol/kg) dose; type: functional; method in brief: as §1
Rattus norvegicus [9] = assay: Effect on in vivo accumulation of DOPA was measured in rat limbic system at 50(Micromol/kg) dose; type: functional; method in brief: as §2
Rattus norvegicus [10] = assay: Effect on in vivo accumulation of […] was measured in rat corpus striatum at 50(Micromol/kg) dose; type: functional; method in brief: as §2
Rattus norvegicus [11] = assay: Effect on in vivo accumulation of 5-HTP was measured in rat corpus striatum at 50(umol/kg) dose; type: functional; method in brief: as §2
Rattus norvegicus [12] = assay: Effect on in vivo accumulation of 5-HTP was measured in rat limbic system at 50(Micromol/kg) dose; type: functional; method in brief: as §2
Rattus norvegicus [13] = assay: Effect on in vivo accumulation of DOPA was measured in rat corpus striatum at 50(Micromol/kg) dose; type: functional; method in brief: as §2
Rattus norvegicus [14] = assay: Effect on in vivo accumulation of […] was measured in rat corpus striatum at 66(Micromol/kg) dose; type: functional; method in brief: as §2
Rattus norvegicus [15] = assay: Effect on in vivo accumulation of dopamine(DA) was measured in rat limbic system at 66(Micromol/kg) dose; type: functional; method in brief: as §1
Rattus norvegicus [16] = assay: Effect on in vivo accumulation of DOPA was measured in rat limbic system at 66(Micromol/kg) dose; type: functional; method in brief: as §2
Rattus norvegicus [17] = assay: Effect on in vivo accumulation of 5-HTP was measured in rat corpus striatum at 66(umol/kg) dose; type: functional; method in brief: as §2
Rattus norvegicus [18] = assay: Effect on in vivo accumulation of 5-HTP was measured in rat limbic system at 66(Micromol/kg) dose; type: functional; method in brief: as §2
Rattus norvegicus [19] = assay: Effect on in vivo accumulation of DOPA was measured in rat corpus striatum at 66(Micromol/kg) dose; type: functional; method in brief: as §2
Rattus norvegicus [20] = assay: Effect on in vivo accumulation of […] was measured in rat corpus striatum at 59(Micromol/kg) dose; type: functional; method in brief: as §2
Rattus norvegicus [21] = assay: Effect on in vivo accumulation of dopamine(DA) was measured in rat limbic system at 59(Micromol/kg) dose; type: functional; method in brief: as §1
Rattus norvegicus [22] = assay: Effect on in vivo accumulation of DOPA was measured in rat limbic system at 59(Micromol/kg) dose; type: functional; method in brief: as §2
Rattus norvegicus [23] = assay: Effect on in vivo accumulation of 5-HTP was measured in rat corpus striatum at 59(umol/kg) dose; type: functional; method in brief: as §2
Rattus norvegicus [24] = assay: Effect on in vivo accumulation of 5-HTP was measured in rat limbic system at 59(Micromol/kg) dose; type: functional; method in brief: as §2
Rattus norvegicus [25] = assay: Effect on in vivo accumulation of DOPA was measured in rat corpus striatum at 59(Micromol/kg) dose; type: functional; method in brief: as §2
[26] = biological target: T1, 5-hydroxytryptamine receptor 1A; assay: as §3; method in brief: as §4

How did the Activity (Rattus norvegicus [1]) turn out when `CCCN(CCC)[C@H]1Cc2c(cccc2OC)C[C@@H]1C` (racemic) was run?
The Activity was 1225 ng/g.

What about the Activity (Rattus norvegicus [2]) of the same compound?
The Activity was 389 ng/g.

What about the Activity (Rattus norvegicus [3]) of the same compound?
The Activity was 5833 ng/g.

And the Activity (Rattus norvegicus [4])?
The Activity was <61.3 ng/g.

And the Activity (Rattus norvegicus [5])?
The Activity was 145 ng/g.

What about the Activity (Rattus norvegicus [6]) of the same compound?
The Activity was 979 ng/g.

For `CCCN(CCC)[C@H]1Cc2c(O)cccc2C[C@H]1C` (racemic) [listing 1 of 2 here], which IC50 [7] is on record?
The IC50 was 774 nM.

What about the Activity (Rattus norvegicus [8]) of the same compound?
Its Activity is <678 ng/g.

What about the Activity (Rattus norvegicus [9]) of the same compound?
The Activity was 436 ng/g.

And the Activity (Rattus norvegicus [10])?
Its Activity is <2935 ng/g.

And the Activity (Rattus norvegicus [11])?
Its Activity is <57.8 ng/g.

And the Activity (Rattus norvegicus [12])?
The Activity was 138 ng/g.

What about the Activity (Rattus norvegicus [13]) of the same compound?
The Activity was 1059 ng/g.

`CCCN(CCC)[C@H]1Cc2c(cccc2OC)C[C@H]1C` (racemic) was tested. Which Activity (Rattus norvegicus [1]) did it give?
The Activity was 1342 ng/g.

And the Activity (Rattus norvegicus [2])?
Its Activity is 414 ng/g.

And the Activity (Rattus norvegicus [3])?
Its Activity is 6465 ng/g.

And the Activity (Rattus norvegicus [4])?
The Activity was 88.8 ng/g.

What about the Activity (Rattus norvegicus [5]) of the same compound?
The Activity was 141 ng/g.

And the Activity (Rattus norvegicus [6])?
The Activity was 1078 ng/g.

`CCCN(CCC)[C@H]1Cc2c(O)cccc2CC1(C)C` (racemic) was tested. Which Activity (Rattus norvegicus [1]) did it give?
Its Activity is 1125 ng/g.

What about the Activity (Rattus norvegicus [2]) of the same compound?
The Activity was 362 ng/g.

And the Activity (Rattus norvegicus [3])?
The Activity was 5417 ng/g.

What about the Activity (Rattus norvegicus [4]) of the same compound?
The Activity was 90 ng/g.

What about the Activity (Rattus norvegicus [5]) of the same compound?
Its Activity is 158 ng/g.

What about the Activity (Rattus norvegicus [6]) of the same compound?
The Activity was 982 ng/g.

`COc1cccc2c1C[C@H](N)[C@@H](C)C2` (racemic) was tested. Which Activity (Rattus norvegicus [14]) did it give?
The Activity was <6863 ng/g.

What about the Activity (Rattus norvegicus [15]) of the same compound?
Its Activity is 1243 ng/g.

What about the Activity (Rattus norvegicus [16]) of the same compound?
The Activity was 356 ng/g.

What about the Activity (Rattus norvegicus [17]) of the same compound?
The Activity was 90.2 ng/g.

And the Activity (Rattus norvegicus [18])?
Its Activity is <106 ng/g.

And the Activity (Rattus norvegicus [19])?
Its Activity is <823 ng/g.

Which Activity (Rattus norvegicus [20]) does the source give for `CCCN[C@H]1Cc2c(O)cccc2C[C@@H]1C` (racemic) here?
Its Activity is 5877 ng/g.

What about the Activity (Rattus norvegicus [21]) of the same compound?
Its Activity is 1215 ng/g.

What about the Activity (Rattus norvegicus [22]) of the same compound?
Its Activity is 400 ng/g.

What about the Activity (Rattus norvegicus [23]) of the same compound?
The Activity was 101 ng/g.

And the Activity (Rattus norvegicus [24])?
The Activity was 155 ng/g.

And the Activity (Rattus norvegicus [25])?
The Activity was 1047 ng/g.

With `CCCN[C@H]1Cc2c(O)cccc2C[C@H]1C` (racemic) as the compound, how does the Activity (Rattus norvegicus [20]) read?
The Activity was 4530 ng/g.

And the Activity (Rattus norvegicus [21])?
The Activity was 1058 ng/g.

What about the Activity (Rattus norvegicus [22]) of the same compound?
The Activity was <283 ng/g.

And the Activity (Rattus norvegicus [23])?
Its Activity is 69 ng/g.

What about the Activity (Rattus norvegicus [24]) of the same compound?
Its Activity is <98.1 ng/g.

What about the Activity (Rattus norvegicus [25]) of the same compound?
Its Activity is <633 ng/g.

`CCCN(CCC)[C@H]1Cc2c(O)cccc2C[C@H]1C` (racemic) [listing 2 of 2 here] was tested. Which IC50 [26] did it give?
The IC50 was 774 nM.

`CCCN(CCC)[C@H]1Cc2c(O)cccc2C[C@@H]1C` (racemic; form 1) was tested. Which IC50 [26] did it give?
Its IC50 is 129 nM.

Which results are given for `CCCN(CCC)[C@H]1Cc2c(O)cccc2C[C@@H]1C` (racemic; form 2)?
IC50 [26]: 129 nM; Activity (Rattus norvegicus [8]): <775 ng/g; Activity (Rattus norvegicus [9]): 348 ng/g; Activity (Rattus norvegicus [10]): <3871 ng/g; Activity (Rattus norvegicus [11]): <27.1 ng/g; Activity (Rattus norvegicus [12]): <79.3 ng/g; Activity (Rattus norvegicus [13]): 792 ng/g

From ChEMBL document CHEMBL1124127, “Central dopaminergic and 5-hydroxytryptaminergic effects of C3-methylated derivatives of 8-hydroxy-2-(di-n-propylamino)tetralin” (J Med Chem, 1988)
